Experimental data reported in ChEMBL document CHEMBL1150820, “New macrolides and furan carboxylic acid derivative from the sponge-derived fungus Cladosporium herbarum” (2001).
Activity calls are given as the source filed them. The calls are words filed in the database; no cut-off is given here.

Key:
[1] = system: Escherichia coli; assay: Antibacterial activity against Escherichia coli ATCC 25922; assay type: functional, organism-based
Outline: (§1)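 Agar plate diffusion: 5.5 mm susceptibility disks loaded with 5 µg pure compound (1 mg for crude extracts) placed on agar plates seeded with the test organism (B. subtilis 168, S. aureus ATCC 25923, E. coli ATCC 25922 or C. albicans); inhibition zones read after 24 h incubation at 37 °C.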

[2] = system: Bacillus subtilis; assay: Antibacterial activity against Bacillus subtilis 168; assay type: functional, organism-based; settings: subsp. subtilis str. 168; outline: as §1
[3] = system: Staphylococcus aureus; assay: Antibacterial activity against Staphylococcus aureus ATCC 25923; assay type: functional, organism-based; outline: as §1
[4] = system: Candida albicans; assay: Antifungal activity against Candida albicans at 5 ug after 24 hrs by agar plate diffusion assay; assay type: functional, organism-based; outline: as §1
[5] = system: Staphylococcus aureus; assay: Antibacterial activity against Staphylococcus aureus ATCC 25923 at 5 ug after 24 hrs by agar plate diffusion assay; assay type: functional; settings: ATCC 25923, 24 h, read-out: IZ; outline: as §1
[6] = system: Escherichia coli; assay: Antibacterial activity against Escherichia coli ATCC 25922 at 5 ug after 24 hrs by agar plate diffusion assay; assay type: functional, organism-based; outline: as §1
[7] = system: Bacillus subtilis; assay: Antibacterial activity against Bacillus subtilis 168 at 5 ug after 24 hrs by agar plate diffusion assay; assay type: functional; settings: subsp. subtilis str. 168, 24 h, read-out: IZ; outline: as §1

Compound	Activity [1]	Activity [2]	Activity [3]	inhibition zone (IZ) [4]	zone of inhibition at 5 µg/disc [5] [mm]	inhibition zone (IZ) [6]	zone of inhibition at 5 µg/disc [7] [mm]
CC1CCCCCC(O)C(=O)C(SC2CC(=O)OC(C)CCCCCC(O)C2=O)CC(=O)O1 (centres undefined)	inactive	inactive	inactive	–	–	–	–
O=C(O)c1ccc(CO)o1 [SUMIKI'S ACID]	–	–	–	inactive	7	inactive	7
CC(=O)OCc1ccc(C(=O)O)o1 [ACETYL SUMIKI'S ACID]	–	–	–	inactive	7	inactive	7
COC(=O)C(O)CSC1CC(=O)OC(C)CCCCCC(O)C1=O (centres undefined)	inactive	inactive	inactive	–	–	–	–
